As usually defined, the IC50 is the concentration that gives 50% inhibition.

The subject of experiment [1] is human fibroblasts (HAF). The experiment can be described thus: SRB cytotoxicity assay, human fibroblasts HAF. The experiment is classed as cell-based. As to conditions: Fibroblast, 96 h, read-out: IC50 HAF.
The subject of experiment [2] is DU145 cells. The experiment can be described thus: SRB antiproliferative assay, DU145. The format is cell-based, human. The note with it: in DU145 cells. A general note: Sulforhodamine B stains cellular protein and so reports cell mass.
Experiment [3] has as its system PC3 cells. The experiment can be described thus: SRB antiproliferative assay, PC3. The format is cell-based, human. The note with it: in PC3 cells.
Experiment [4] has as its system DU145 cells. The experiment can be described thus: Transwell migration assay. The experiment is classed as cell-based, human. The note with it: 10 μM, 24 h.
The test system of experiment [5] is LNCaP cells. The experiment can be described thus: SRB antiproliferative assay, LNCaP. The experiment is classed as cell-based. The note with it: Homo sapiens, read-out: IC50 LNCaP. The gist of the method:
(§1)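 AR-positive human prostate cancer line, tested in vitro for antiproliferative activity by sulforhodamine B (SRB) staining, with IC50 as the read-out.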

For experiment [6], the system named is DU145, PC3 and PC3M cell lines. As to the kind of experiment: SRB antiproliferative assay, CRPC cell lines together. The note with it: across DU145, PC3 and PC3M. The format is cell-based, human.
For experiment [7], the system named is DU145 cells. The experiment can be described thus: Cell cycle analysis by PI staining and flow cytometry. The experiment is classed as cell-based, human. The note with it: 10 μM, 24 h, control 9.66%. In general terms: Flow cytometry measures light scatter and fluorescence of single cells or particles in a stream.
Experiment [8] deals with 22RV1 cells. As to the kind of experiment: SRB antiproliferative assay, 22RV1. The format is cell-based. The note with it: Homo sapiens, 22Rv1, read-out: IC50 22RV1. The essentials:
as §1

Experiment [9] relates to DU145 cells. As to the kind of experiment: Wound healing migration assay. As to conditions: 10 μM, 24 h. The experiment is classed as cell-based, human.
Experiment [10] relates to PARP and CL.PARP in DU145 cells. The experiment can be described thus: Western blot of PARP and cleaved PARP. The format is cell-based, human. (In western blotting, separated proteins are transferred to a membrane and probed.)

With `C#CCOC(=O)C[C@H]1Oc2ccccc2C(=O)[C@]1(C)[N+](=O)[O-]` [Compound 6], the IC50 in experiment [1] was > 100 µM. As to `C[C@]1([N+](=O)[O-])C(=O)c2ccccc2O[C@@H]1CC(=O)OCc1ccccc1` [Compound 10], the 50% inhibitory concentration (IC50) in experiment [1] is > 100 µM. Consider `C[C@]1([N+](=O)[O-])C(=O)c2ccccc2O[C@@H]1CC(N)=O` [Compound 11], for which the IC50 in experiment [1] was > 100 µM. For `CNC(=O)C[C@H]1Oc2ccccc2C(=O)[C@]1(C)[N+](=O)[O-]` [Compound 12], in experiment [1], the IC50 was > 100 µM. On the same count and under the same terms, the figure for `CCNC(=O)C[C@H]1Oc2ccccc2C(=O)[C@]1(C)[N+](=O)[O-]` [Compound 13] is > 100 µM; for `C#CCNC(=O)C[C@H]1Oc2ccccc2C(=O)[C@]1(C)[N+](=O)[O-]` [Compound 14] it is > 100 µM; for `CCCCNC(=O)C[C@H]1Oc2ccccc2C(=O)[C@]1(C)[N+](=O)[O-]` [Compound 15] it is > 100 µM. Take `CC(C)(C)NC(=O)C[C@H]1Oc2ccccc2C(=O)[C@]1(C)[N+](=O)[O-]` [Compound 16]: in experiment [1], the IC50 was > 100 µM.

Regarding `CCCCCCCCNC(=O)C[C@H]1Oc2ccccc2C(=O)[C@]1(C)[N+](=O)[O-]` [Compound 17], the IC50 in experiment [1] was > 100 µM. As for `C[C@]1([N+](=O)[O-])C(=O)c2ccccc2O[C@@H]1CC(=O)NC1CCCCC1` [Compound 18], in experiment [1], the IC50 was > 100 µM.

As to `C[C@]1([N+](=O)[O-])C(=O)c2ccccc2O[C@@H]1CC(=O)NC12CC3CC(CC(C3)C1)C2` [Compound 19], the IC50 in experiment [1] was > 100 µM. Besides, the “more potent antiproliferative activity than cisplatin” value is 1.6 fold in experiment [2] and 5.9 fold in [3]. Consider `C[C@]1([N+](=O)[O-])C(=O)c2ccccc2O[C@@H]1CC(=O)Nc1ccccc1` [Compound 20], for which, in [1], the IC50 is > 100 µM. In the case of `C[C@]1([N+](=O)[O-])C(=O)c2ccccc2O[C@@H]1CC(=O)NCc1ccccc1` [Compound 21], the IC50 in experiment [1] is > 100 µM. Still for that read-out and setting: as for `C[C@]1([N+](=O)[O-])C(=O)c2ccccc2O[C@@H]1CC(=O)Nc1nccs1` [Compound 22], the figure is > 100 µM; as for `C[C@]1([N+](=O)[O-])C(=O)c2ccccc2O[C@@H]1CC(=O)Nc1ncccn1` [Compound 23], > 100 µM; as for `C[C@]1([N+](=O)[O-])C(=O)c2ccccc2O[C@@H]1CC(=O)Nc1ccc2[nH]ccc2c1` [Compound 24], > 100 µM. Consider `C[C@]1([N+](=O)[O-])C(=O)c2ccccc2O[C@@H]1CC(=O)NNc1nc2ccccc2s1` [Compound 26], for which, in experiment [1], the IC50 was > 100 µM. Consider `CN(C(=O)C[C@H]1Oc2ccccc2C(=O)[C@]1(C)[N+](=O)[O-])C1CCCCC1` [Compound 27], for which the IC50 in experiment [1] was > 100 µM. In the case of `CN(C)C(=O)C[C@H]1Oc2ccccc2C(=O)[C@]1(C)[N+](=O)[O-]` [Compound 28], in experiment [1], the IC50 was > 100 µM.

As to `C[C@]1([N+](=O)[O-])C(=O)c2ccccc2O[C@@H]1CC(=O)NC1CCCC1` [Compound 29], the IC50 in experiment [1] is > 100 µM.

For the compound `C[C@]1([N+](=O)[O-])C(=O)c2ccccc2O[C@@H]1CC(=O)NCC1CCCCC1` [Compound 31], the IC50 in [1] was > 100 µM.

With `CC12CC3CC(C)(C1)CC(NC(=O)C[C@H]1Oc4ccccc4C(=O)[C@]1(C)[N+](=O)[O-])(C3)C2` [Compound 32], the IC50 in [1] was > 100 µM.

For `CC[C@]1([N+](=O)[O-])C(=O)c2ccccc2O[C@@H]1CC(=O)NC12CC3CC(CC(C3)C1)C2` [Compound 33], the IC50 in [1] was > 100 µM. `CC[C@]1([N+](=O)[O-])C(=O)c2ccccc2O[C@@H]1CC(=O)NC1CCCCC1` [Compound 34]: the IC50 in experiment [1] was > 100 µM. For `C[C@]1([N+](=O)[O-])C(=O)c2cc(C(F)(F)F)ccc2O[C@@H]1CC(=O)NC12CC3CC(CC(C3)C1)C2` [Compound 35], the IC50 in [1] was > 100 µM. For `C[C@]1([N+](=O)[O-])C(=O)c2cc(F)ccc2O[C@@H]1CC(=O)NC12CC3CC(CC(C3)C1)C2` [Compound 36], the “migration rate in comparison with control” value in experiment [4] was found to be 23.94%. The IC50 in [5] was 4.4 µM; in [1] it was > 100 µM; in experiment [8] it was 7.43 µM. In [6], the “times more potent than the positive compound cisplatin” value is recorded as 2.3–19.4 times. For the same compound, in experiment [7], the “percentage of G2/M phase cells” value was 0%. For the same compound, the “cell migration ability, wound healing” value in [9] is reported as “notably inhibited”. In addition, the “expression of PARP and CL.PARP” value in experiment [10] is reported as “promote the PARP to CL. PARP”. Regarding `C[C@]1([N+](=O)[O-])C(=O)c2cc(Cl)ccc2O[C@@H]1CC(=O)NC12CC3CC(CC(C3)C1)C2` [Compound 37], the IC50 in experiment [1] was > 100 µM. As to `C[C@]1([N+](=O)[O-])C(=O)c2cc(Br)ccc2O[C@@H]1CC(=O)NC12CC3CC(CC(C3)C1)C2` [Compound 38], the IC50 in experiment [1] stood at 3.67 ± 0.56 µM. Consider `COc1ccc2c(c1)C(=O)[C@](C)([N+](=O)[O-])[C@@H](CC(=O)NC13CC4CC(CC(C4)C1)C3)O2` [Compound 40], for which, in [1], the IC50 was > 100 µM. For the compound `C[C@]1([N+](=O)[O-])C(=O)c2c(F)cccc2O[C@@H]1CC(=O)NC12CC3CC(CC(C3)C1)C2` [Compound 41], the half-maximal inhibitory concentration (IC50) in experiment [1] was > 100 µM.

On to `C[C@]1([N+](=O)[O-])C(=O)c2ccc(F)cc2O[C@@H]1CC(=O)NC12CC3CC(CC(C3)C1)C2` [Compound 42], for which the IC50 in experiment [1] was > 100 µM. `C[C@]1([N+](=O)[O-])C(=O)c2cccc(F)c2O[C@@H]1CC(=O)NC12CC3CC(CC(C3)C1)C2` [Compound 43]: in experiment [1], the IC50 was > 100 µM. With `C[C@]1(N)C(=O)c2cc(F)ccc2O[C@@H]1CC(=O)NC12CC3CC(CC(C3)C1)C2` [Compound 44], in [1], the IC50 was > 100 µM.

Consider `CC(=O)O[C@@]12CO[C@@H]1C[C@H](O)[C@@]1(C)C(=O)[C@H](O)C3=C(C)[C@@H](OC(=O)[C@H](O)[C@@H](NC(=O)OC(C)(C)C)c4ccccc4)C[C@@](O)([C@@H](OC(=O)c4ccccc4)[C@H]21)C3(C)C` [Docetaxel, reference compound], for which the IC50 in experiment [1] amounted to 0.157 ± 0.031 µM.

Values taken from publication PMC9073653 (RSC Advances, 2019).
